≈ marks a conversion by molar mass, not a printed value. Calls of active or inactive are those of the source. The calls are words filed in the database; no cut-off is given here.
Experiments:
[1] = test system: Clostridium sporogenes; assay: Antibacterial activity against Clostridium sporogenes ATCC 19404 after 24 hrs by microbroth double dilution method; assay type: functional; details: ATCC 19404, 24 h
Method in brief: (§1)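 Microbroth double dilution in Mueller Hinton broth; compound stock 10 mg/mL in DMSO serially halved across rows. Wells inoculated with 10 μL culture at 10^6 cells/mL, incubated 37 °C for 24 h. Amikacin row as positive control, DMSO row as negative control. MIC taken as lowest concentration inhibiting bacterial growth.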

[2] = Cytotoxicity against human Fem-X cells assessed as cell survival after 72 hrs by MTT assay; assay type: functional, cell-based
Method in brief: (§2)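 Cells seeded (HeLa 2000, MDA-MB-453 3000, others 5000 per well), treated 24 h later (K562 after 2 h). Five double-diluted final concentrations, 200–12.5 μM, from 10 mM DMSO stocks, in RPMI-1640 with 10% FBS, pH 7.2, 72 h. MTT 4 h at 37 °C, SDS added, A570 read next day. Survival relative to medium control; IC50 from survival curves; triplicate; cisplatin positive control.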

[3] = test system: Saccharomyces cerevisiae; assay: Antifungal activity against Saccharomyces cerevisiae ATCC 9763 after 24 hrs by microbroth double dilution method; assay type: functional; details: ATCC 9763, 24 h
[4] = test system: HeLa; assay: Cytotoxicity against human HeLa cells assessed as cell survival after 72 hrs by MTT assay; assay type: functional, cell-based; method in brief: as §2
[5] = test system: Aspergillus brasiliensis; assay: Antifungal activity against Aspergillus brasiliensis ATCC 16404 after 24 hrs by microbroth double dilution method; assay type: functional; details: ATCC 16404, 24 h
[6] = test system: Kocuria rhizophila; assay: Antibacterial activity against Kocuria rhizophila ATCC 9341 after 24 hrs by microbroth double dilution method; assay type: functional; details: ATCC 9341, 24 h; method in brief: as §1
[7] = test system: K562; assay: Cytotoxicity against human K562 cells assessed as cell survival after 72 hrs by MTT assay; assay type: functional, cell-based; details: K562, 72 h; method in brief: as §2
[8] = test system: Bacillus subtilis; assay: Antibacterial activity against Bacillus subtilis ATCC 6633 after 24 hrs by microbroth double dilution method; assay type: functional; details: ATCC 6633, 24 h; method in brief: as §1
[9] = test system: HeLa; assay: Cell cycle arrest in human HeLa cells assessed as accumulation at G2/M phase at 2 time IC50 after 24 hrs using propidium iodide staining by cytofluorometric analysis; assay type: functional, cell-based
Method in brief: (§3)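 Trypsinized, fixed in ice-cold 70% ethanol then held at −20 °C at least one week. Treated with RNase 100 µg/mL at 37 °C 30 min, stained with PI 40 µg/mL at least 30 min. Flow cytometry on ≥10,000 cells.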

[10] = test system: Pseudomonas aeruginosa; assay: Antibacterial activity against Pseudomonas aeruginosa ATCC 9027 after 24 hrs by microbroth double dilution method; assay type: functional; details: ATCC 9027, 24 h; method in brief: as §1
[11] = test system: Salmonella enterica; assay: Antibacterial activity against Salmonella enterica ATCC 13076 after 24 hrs by microbroth double dilution method; assay type: functional; details: ATCC 13076, 24 h; method in brief: as §1
[12] = test system: Artemia salina; assay: Cytotoxicity in Brine shrimp assessed as nauplii mortality after 24 hrs; assay type: organism-based; details: in vivo
Method in brief: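 Artemia salina eggs hatched in aerated tap water with dried yeast at 18–20 °C under illumination for 48 h, and freshly hatched nauplii were used. Compounds in DMSO (0.01–1 mg) were added to 950 µL artificial seawater containing 10–20 nauplii, with 5% final DMSO. After 24 h under illumination at room temperature, dead and surviving nauplii were counted and statistically analysed.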

[13] = test system: Escherichia coli; assay: Antibacterial activity against Escherichia coli ATCC 25922 after 24 hrs by microbroth double dilution method; assay type: functional; details: ATCC 25922, 24 h; method in brief: as §1
[14] = test system: Staphylococcus aureus; assay: Antibacterial activity against Staphylococcus aureus ATCC 6538 after 24 hrs by microbroth double dilution method; assay type: functional; details: ATCC 6538, 24 h; method in brief: as §1
[15] = test system: Micrococcus flavus; assay: Antibacterial activity against Micrococcus flavus ATCC 10240 after 24 hrs by microbroth double dilution method; assay type: functional; details: ATCC 10240, 24 h; method in brief: as §1
[16] = test system: HeLa; assay: Cell cycle arrest in human HeLa cells assessed as accumulation at G2/M phase at IC50 after 24 hrs using propidium iodide staining by cytofluorometric analysis; assay type: functional, cell-based; method in brief: as §3
[17] = test system: MDA-MB-453; assay: Cytotoxicity against human MDA-MB-453 cells assessed as cell survival after 72 hrs by MTT assay; assay type: functional, cell-based; details: MDA-MB-453, 72 h; method in brief: as §2
[18] = test system: MRC5; assay: Cytotoxicity against human MRC5 cells assessed as cell survival after 72 hrs by MTT assay; assay type: cell-based; details: MRC5, 72 h; method in brief: as §2
[19] = test system: Candida albicans; assay: Antifungal activity against Candida albicans ATCC 10231 after 24 hrs by microbroth double dilution method; assay type: functional; details: ATCC 10231, 24 h
[20] = test system: Micrococcus luteus; assay: Antibacterial activity against Micrococcus luteus ATCC 4698 after 24 hrs by microbroth double dilution method; assay type: functional; details: ATCC 4698, 24 h; method in brief: as §1
[21] = test system: Proteus hauseri; assay: Antibacterial activity against Proteus hauseri ATCC 13315 after 24 hrs by microbroth double dilution method; assay type: functional; details: ATCC 13315, 24 h; method in brief: as §1
[22] = test system: A549; assay: Cytotoxicity against human A549 cells assessed as cell survival after 72 hrs by MTT assay; assay type: functional, cell-based; details: A549, 72 h; method in brief: as §2
[23] = test system: HeLa; assay: Cell cycle arrest in human HeLa cells assessed as accumulation at sub-G1 phase at IC50 after 24 hrs using propidium iodide staining by cytofluorometric analysis; assay type: functional, cell-based; method in brief: as §3
[24] = test system: HeLa; assay: Cell cycle arrest in human HeLa cells assessed as accumulation at sub-G1 phase at 2 time IC50 after 24 hrs using propidium iodide staining by cytofluorometric analysis; assay type: functional, cell-based; method in brief: as §3
[25] = test system: HeLa; assay: Cell cycle arrest in human HeLa cells assessed as reduction in G1 phase at 2 time IC50 after 24 hrs using propidium iodide staining by cytofluorometric analysis; assay type: functional, cell-based; method in brief: as §3
[26] = test system: HeLa; assay: Cell cycle arrest in human HeLa cells assessed as reduction in G1 phase at IC50 after 24 hrs using propidium iodide staining by cytofluorometric analysis; assay type: functional, cell-based; method in brief: as §3
[27] = test system: HeLa; assay: Cell cycle arrest in human HeLa cells assessed as accumulation at sub-G1 phase after 24 hrs using propidium iodide staining by cytofluorometric analysis; assay type: functional, cell-based; method in brief: as §3
[28] = test system: HeLa; assay: Cell cycle arrest in human HeLa cells assessed as accumulation at G2/M phase after 24 hrs using propidium iodide staining by cytofluorometric analysis; assay type: functional, cell-based; method in brief: as §3

Row | Structure (SMILES) | MIC [1] [µM] | IC50 [2] [µM] | MIC [3] [µM] | IC50 [4] [µM] | MIC [5] [µM] | MIC [6] [µM] | IC50 [7] [µM] | MIC [8] [µM] | MIC [10] [µM] | MIC [11] [µM] | LC50 [12] [ppm] | MIC [13] [µM] | MIC [14] [µM] | MIC [15] [µM] | IC50 [17] [µM] | IC50 [18] [µM] | MIC [19] [µM] | MIC [20] [µM] | MIC [21] [µM] | IC50 [22] [µM] | further results
1 | CSCC[C@H](NC1=CC(=O)C=C(C[C@]2(C)[C@@H](C)CC[C@]3(C)C(C)=CCC[C@@H]23)C1=O)C(=O)O | 170 (≈ 77.9 µg/mL) | 19.4 | 87.8 (≈ 40.3 µg/mL) | 13.9 | 341 (≈ 157 µg/mL) | 1360 (≈ 625 µg/mL) | 13.6 | 170 (≈ 77.9 µg/mL) | 170 (≈ 77.9 µg/mL) | 170 (≈ 77.9 µg/mL) | 147.7 | 42.4 (≈ 19.5 µg/mL) | 42.4 (≈ 19.5 µg/mL) | 170 (≈ 77.9 µg/mL) | 25.6 | > 200 | < 2.67 | 42.4 (≈ 19.5 µg/mL) | 341 (≈ 157 µg/mL) | 47.3 | Activity [9]: Active; Activity [16]: Active
2 | CC(C)C[C@H](NC1=CC(=O)C=C(C(C)(C)C)C1=O)C(=O)O | 2130 (≈ 625 µg/mL) | 39.4 | 133 (≈ 39 µg/mL) | 57.2 | 1070 (≈ 313 µg/mL) | 2130 (≈ 625 µg/mL) | 76.5 | 2130 (≈ 625 µg/mL) | 4260 (≈ 1250 µg/mL) | 2130 (≈ 625 µg/mL) | 104.8 | 266 (≈ 78 µg/mL) | 266 (≈ 78 µg/mL) | 2130 (≈ 625 µg/mL) | 84.9 | > 200 | 536 (≈ 157 µg/mL) | 266 (≈ 78 µg/mL) | 2130 (≈ 625 µg/mL) | 97.9 | –
3 | C[C@H](NC1=CC(=O)C=C(C(C)(C)C)C1=O)C(=O)O | 2490 (≈ 626 µg/mL) | 20.1 | 626 (≈ 157 µg/mL) | 89.1 | 1240 (≈ 312 µg/mL) | 4980 (≈ 1250 µg/mL) | 77.6 | 2490 (≈ 626 µg/mL) | 2490 (≈ 626 µg/mL) | 2490 (≈ 626 µg/mL) | 393.8 | 1250 (≈ 313 µg/mL) | 1250 (≈ 313 µg/mL) | 2490 (≈ 626 µg/mL) | 112 | > 200 | 626 (≈ 157 µg/mL) | 1250 (≈ 313 µg/mL) | 4980 (≈ 1250 µg/mL) | > 200 | –
4 | CC(C)(C)C1=CC(=O)C=C(N[C@@H](Cc2ccccc2)C(=O)O)C1=O | 1910 (≈ 626 µg/mL) | 67.3 | 119 (≈ 39 µg/mL) | 66.3 | 957 (≈ 313 µg/mL) | 1910 (≈ 626 µg/mL) | 82.3 | 1910 (≈ 626 µg/mL) | 1910 (≈ 626 µg/mL) | 1910 (≈ 626 µg/mL) | 196.8 | 480 (≈ 157 µg/mL) | 480 (≈ 157 µg/mL) | 1910 (≈ 626 µg/mL) | 68 | > 200 | 480 (≈ 157 µg/mL) | 480 (≈ 157 µg/mL) | 1910 (≈ 626 µg/mL) | 164 | –
5 | CC1=CCC[C@H]2[C@](C)(CC3=CC(=O)C=C(N[C@@H](C(=O)O)C(C)C)C3=O)[C@@H](C)CC[C@]12C | 91.3 (≈ 39.1 µg/mL) | 11.4 | 368 (≈ 157 µg/mL) | 10.9 | 164 (≈ 70.2 µg/mL) | 1460 (≈ 626 µg/mL) | 7.78 | 91.3 (≈ 39.1 µg/mL) | 91.3 (≈ 39.1 µg/mL) | 183 (≈ 78.1 µg/mL) | 50.5 | 22.9 (≈ 9.81 µg/mL) | 22.9 (≈ 9.81 µg/mL) | 91.3 (≈ 39.1 µg/mL) | 8.01 | 85.4 | < 2.88 | 22.9 (≈ 9.81 µg/mL) | 183 (≈ 78.1 µg/mL) | 23.8 | Activity [23]: Active; Activity [24]: Active; Activity [9]: Active; Activity [25]: Active; Activity [26]: Active; Activity [16]: Active; Activity [27]: Dose-dependent effect; Activity [28]: Dose-dependent effect
